Where a SMILES comes first, the peptide text is derived from it. [ ]: non-standard residue; d: D form. d2Nal = N[C@H](Cc1ccc2ccccc2c1)C(=O)O; Nle = CCCC[C@H](N)C(=O)O
Legend:
Melanocortin receptor 4 [1] = molecular target: T1, Melanocortin receptor 4 (Homo sapiens, UniProt P32245); format: cell-based, HEK293
Melanocortin receptor 4 [2] = molecular target: T1, Melanocortin receptor 4; experiment: Effective concentration for intracellular cAMP accumulation in human melanocortin 4 receptor expressing HEK 293 cells; (N = 4); format: functional, cell-based, HEK293
Melanocortin receptor 4 [3] = molecular target: T1, Melanocortin receptor 4; conditions: HEK293
Melanocortin receptor 5 [4] = molecular target: T2, Melanocortin receptor 5 (Homo sapiens, UniProt P33032); experiment: Effective concentration for intracellular cAMP accumulation in human melanocortin 5 receptor expressing HEK 293 cells; (N = 4), No activity; format: functional, cell-based; conditions: hek293
In short: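 HEK293 cells transfected with human MCRs, grown in MEM with 10% FBS, seeded 48 h before at 100 000 cells/well. Preincubated 1 min at 37 °C in EBSS with IBMX, then exposed 3 min at 37 °C to peptide (10^-10 to 10^-5 M). Stopped with ice-cold Tris/EDTA, boiled 15 min, centrifuged; cAMP in supernatant measured by competitive binding kit. EC50 and maximal response by nonlinear least-squares fit.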

Melanocortin receptor 5 [5] = molecular target: T2, Melanocortin receptor 5; format: cell-based, HEK293
[6] = molecular target: T3, Melanocyte-stimulating hormone receptor (Homo sapiens, UniProt Q01726); format: cell-based, HEK293
Target sequence in this assay (Q01726 whole entry): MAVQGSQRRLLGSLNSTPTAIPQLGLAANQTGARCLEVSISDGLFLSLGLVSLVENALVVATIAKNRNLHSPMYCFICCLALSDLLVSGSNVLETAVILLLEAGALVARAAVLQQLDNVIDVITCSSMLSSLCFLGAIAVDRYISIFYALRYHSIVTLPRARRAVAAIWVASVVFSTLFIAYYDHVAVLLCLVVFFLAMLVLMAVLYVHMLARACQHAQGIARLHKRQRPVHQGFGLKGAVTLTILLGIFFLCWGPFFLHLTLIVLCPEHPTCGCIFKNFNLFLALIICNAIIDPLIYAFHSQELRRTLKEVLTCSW

Melanocortin receptor 3 [7] = molecular target: T4, Melanocortin receptor 3 (Homo sapiens, UniProt P41968); experiment: Effective concentration for intracellular cAMP accumulation in human melanocortin 3 receptor expressing HEK 293 cells; (N = 4); format: functional, cell-based, HEK293
In short: (§1)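 HEK293 cells transfected with human MCRs, grown in MEM with 10% FBS, seeded 48 h before at 100 000 cells/well. Stopped with ice-cold Tris/EDTA, boiled 15 min, centrifuged; cAMP in supernatant measured by competitive binding kit. EC50 and maximal response by nonlinear least-squares fit.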

[8] = molecular target: T3, Melanocyte-stimulating hormone receptor; experiment: Effective concentration for intracellular cAMP accumulation in human melanocortin 1 receptor expressing HEK 293 cells; (N = 4); format: functional, cell-based, HEK293; in short: as §1
Target sequence in this assay (Q01726 whole entry): as above

Melanocortin receptor 3 [9] = molecular target: T4, Melanocortin receptor 3; format: cell-based, HEK293
Melanocortin receptor 5 [10] = molecular target: T2, Melanocortin receptor 5; experiment: Effective concentration for intracellular cAMP accumulation in human melanocortin 5 receptor expressing HEK 293 cells; (N = 4); format: functional, cell-based, HEK293; in short: as §1
Melanocortin receptor 5 [11] = molecular target: T2, Melanocortin receptor 5; experiment: Maximal effect on human melanocortin 5 receptor expressing HEK 293 cells; format: functional, cell-based; conditions: HEK293; in short: as §1
[12] = molecular target: T3, Melanocyte-stimulating hormone receptor; experiment: Maximal effect on human melanocortin 1 receptor expressing HEK 293 cells; format: functional, cell-based; conditions: HEK293; in short: as §1
Target sequence in this assay (Q01726 whole entry, looked up): as the sequence (Q01726 whole entry) above

Melanocortin receptor 3 [13] = molecular target: T4, Melanocortin receptor 3; experiment: Maximal effect on human melanocortin 3 receptor expressing HEK 293 cells; format: functional, cell-based; conditions: HEK293; in short: as §1

T1 sequence (P32245 whole entry): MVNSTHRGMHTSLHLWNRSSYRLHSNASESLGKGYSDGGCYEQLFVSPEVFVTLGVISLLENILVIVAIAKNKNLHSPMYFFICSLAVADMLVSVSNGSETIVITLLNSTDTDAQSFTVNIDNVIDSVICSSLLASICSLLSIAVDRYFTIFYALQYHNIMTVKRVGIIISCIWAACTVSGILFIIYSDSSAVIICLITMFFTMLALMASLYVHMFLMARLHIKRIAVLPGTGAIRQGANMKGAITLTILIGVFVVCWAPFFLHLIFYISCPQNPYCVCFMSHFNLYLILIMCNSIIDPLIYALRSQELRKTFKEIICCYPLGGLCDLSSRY
T2 sequence (P33032 whole entry): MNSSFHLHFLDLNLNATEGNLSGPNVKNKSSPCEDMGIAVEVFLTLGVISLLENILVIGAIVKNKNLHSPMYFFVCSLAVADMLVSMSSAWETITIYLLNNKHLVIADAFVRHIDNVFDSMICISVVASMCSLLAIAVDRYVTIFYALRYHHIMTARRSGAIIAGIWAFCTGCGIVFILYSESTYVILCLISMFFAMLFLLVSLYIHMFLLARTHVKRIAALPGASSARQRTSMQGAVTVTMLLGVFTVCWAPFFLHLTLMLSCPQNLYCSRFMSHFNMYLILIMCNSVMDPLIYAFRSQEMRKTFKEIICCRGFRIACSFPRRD
T4 sequence (P41968 whole entry): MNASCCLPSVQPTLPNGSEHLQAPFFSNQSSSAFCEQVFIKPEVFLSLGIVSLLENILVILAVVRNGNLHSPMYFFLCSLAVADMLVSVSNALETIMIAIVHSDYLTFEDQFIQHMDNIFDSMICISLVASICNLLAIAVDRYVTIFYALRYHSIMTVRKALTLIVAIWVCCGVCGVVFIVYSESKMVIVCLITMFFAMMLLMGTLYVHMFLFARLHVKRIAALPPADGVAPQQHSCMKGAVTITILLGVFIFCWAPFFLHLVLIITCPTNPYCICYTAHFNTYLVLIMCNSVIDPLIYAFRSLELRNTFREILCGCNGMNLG

SMILES	IC50 (Melanocortin receptor 4 [1]) [µM]	EC50 (Melanocortin receptor 4 [2]) [µM]	IC50 (Melanocortin receptor 5 [5]) [µM]	IC50 [6] [µM]	EC50 (Melanocortin receptor 3 [7]) [µM]	EC50 [8] [µM]	IC50 (Melanocortin receptor 3 [9]) [µM]	EC50 (Melanocortin receptor 5 [10]) [µM]	further results
CCCC[C@H](NC(=O)[C@@H](NC(=O)[C@@H](N)Cc1ccc(O)cc1)C(C)C)C(=O)NCC(=O)N[C@@H](Cc1c[nH]cn1)C(=O)N[C@@H](Cc1ccccc1)C(=O)N[C@@H](CCCN=C(N)N)C(=O)N[C@@H](Cc1c[nH]c2ccccc12)C(=O)N[C@@H](CC(=O)O)C(=O)N[C@@H](CCCN=C(N)N)C(=O)N[C@@H](Cc1ccccc1)C(=O)NCC(=O)O	–	–	–	–	–	–	–	–	Maximal effect (Melanocortin receptor 4 [3]): 100%
CCCC[C@H](NC(=O)[C@@H](NC(=O)[C@@H](N)Cc1ccc(O)cc1)C(C)C)C(=O)NCC(=O)N1CCC[C@H]1C(=O)N[C@H](Cc1ccc2ccccc2c1)C(=O)N[C@@H](CCCN=C(N)N)C(=O)N[C@H](Cc1ccc2ccccc2c1)C(=O)N[C@@H](CC(=O)O)C(=O)N[C@@H](CCCN=C(N)N)C(=O)N[C@@H](Cc1ccccc1)C(=O)NCC(N)=O	0.004	0.0033	0.002	0.002	0.011	0.002	0.003	–	EC50 (Melanocortin receptor 5 [4]): Not Active
CCCC[C@H](NC(=O)[C@@H](NC(=O)[C@@H](N)Cc1ccc(O)cc1)C(C)C)C(=O)NCC(=O)N1CCC[C@H]1C(=O)N[C@@H](Cc1ccccc1)C(=O)N[C@@H](CCCN=C(N)N)C(=O)N[C@H](Cc1ccc2ccccc2c1)C(=O)N[C@@H](CC(=O)O)C(=O)N[C@@H](CCCN=C(N)N)C(=O)N[C@@H](Cc1ccccc1)C(=O)NCC(=O)O	–	–	–	–	–	–	–	–	Maximal effect (Melanocortin receptor 4 [3]): 14%; Maximal effect (Melanocortin receptor 5 [11]): 46%; Maximal effect [12]: 120%; Maximal effect (Melanocortin receptor 3 [13]): 28%
CCCC[C@H](NC(=O)[C@@H](NC(=O)[C@@H](N)Cc1ccc(O)cc1)C(C)C)C(=O)NCC(=O)N[C@H](Cc1ccc2ccccc2c1)C(=O)N[C@@H](Cc1ccccc1)C(=O)N[C@@H](CCCN=C(N)N)C(=O)N[C@@H](Cc1c[nH]c2ccccc12)C(=O)N[C@@H](CC(=O)O)C(=O)N[C@@H](CCCN=C(N)N)C(=O)N[C@@H](Cc1ccccc1)C(=O)NCC(N)=O	–	–	–	–	–	–	–	–	IC50 (Melanocortin receptor 5 [5]; hek293): 1 µM; IC50 (Melanocortin receptor 4 [1]; hek293): 1.99 µM; EC50 (Melanocortin receptor 3 [7]; hek293): > 10 µM; EC50 (Melanocortin receptor 4 [2]; hek293): > 10 µM; IC50 (Melanocortin receptor 3 [9]; hek293): 3 µM; EC50 (Melanocortin receptor 5 [10]; hek293): 0.87 µM
CCCC[C@H](NC(=O)[C@@H](NC(=O)[C@@H](N)Cc1ccc(O)cc1)C(C)C)C(=O)NCC(=O)N[C@@H](Cc1cnc[nH]1)C(=O)N[C@H](Cc1ccc2ccccc2c1)C(=O)N[C@@H](CCCNC(=N)N)C(=O)N[C@H](Cc1ccccc1)C(=O)N[C@@H](CC(=O)O)C(=O)N[C@@H](CCCNC(=N)N)C(=O)N[C@@H](Cc1ccccc1)C(=O)NCC(N)=O (H-YV[Nle]GH[d2Nal]R[dF]DRFG-NH2)	0.02	2.7	0.0033	0.00016	0.951	0.0015	0.006	0.49	–
CCCC[C@H](NC(=O)[C@@H](NC(=O)[C@@H](N)Cc1ccc(O)cc1)C(C)C)C(=O)NCC(=O)N1CCC[C@H]1C(=O)N[C@@H](Cc1ccccc1)C(=O)N[C@@H](CCCN=C(N)N)C(=O)N[C@H](Cc1ccc2ccccc2c1)C(=O)N[C@@H](CC(=O)O)C(=O)N[C@@H](CCCN=C(N)N)C(=O)N[C@@H](Cc1ccccc1)C(=O)NCC(N)=O	–	–	0.65	–	0.013	–	0.032	0.25	–

Continued, in another order:

IC50 (Melanocortin receptor 4 [1]) [µM]	EC50 (Melanocortin receptor 4 [2]) [µM]	IC50 (Melanocortin receptor 5 [5]) [µM]	IC50 [6] [µM]	EC50 (Melanocortin receptor 3 [7]) [µM]	EC50 [8] [µM]	IC50 (Melanocortin receptor 3 [9]) [µM]	EC50 (Melanocortin receptor 5 [10]) [µM]	SMILES	further results
0.017	0.029	–	–	–	–	–	–	CCCC[C@H](NC(=O)[C@@H](NC(=O)[C@@H](N)Cc1ccc(O)cc1)C(C)C)C(=O)NCC(=O)N[C@@H](Cc1c[nH]cn1)C(=O)N[C@H](Cc1ccccc1)C(=O)N[C@@H](CCCN=C(N)N)C(=O)N[C@H](Cc1c[nH]c2ccccc12)C(=O)N[C@@H](CC(=O)O)C(=O)N[C@@H](CCCN=C(N)N)C(=O)N[C@@H](Cc1ccccc1)C(=O)NCC(N)=O	–
0.006	0.036	0.005	0.0007	–	0.002	0.006	0.2	CCCC[C@H](NC(=O)[C@@H](NC(=O)[C@@H](N)Cc1ccc(O)cc1)C(C)C)C(=O)NCC(=O)N[C@@H](Cc1c[nH]cn1)C(=O)N[C@H](Cc1ccccc1)C(=O)N[C@@H](CCCN=C(N)N)C(=O)N[C@H](Cc1ccc2ccccc2c1)C(=O)N[C@@H](CC(=O)O)C(=O)N[C@@H](CCCN=C(N)N)C(=O)N[C@@H](Cc1ccccc1)C(=O)NCC(N)=O	–
0.064	–	–	–	–	–	–	–	CCCC[C@H](NC(=O)[C@@H](NC(=O)[C@@H](N)Cc1ccc(O)cc1)C(C)C)C(=O)NCC(=O)N[C@@H](Cc1c[nH]cn1)C(=O)N[C@@H](Cc1ccccc1)C(=O)N[C@@H](CCCN=C(N)N)C(=O)N[C@@H](Cc1c[nH]c2ccccc12)C(=O)N[C@@H](CC(=O)O)C(=O)N[C@@H](CCCN=C(N)N)C(=O)N[C@@H](Cc1ccccc1)C(=O)NCC(N)=O	–
